High-throughput results: PubChem BioAssay, several laboratories
Most compounds without a hit are left out; they make up all but 1.2% or so of the library.
GAA850 FXN act: frataxin GAA850 promoter activation; HEK293 lucGAA850 FXN promoter luciferase reporter, 24 h; percent of 10 µM SAHA response; activation, % at 6 µM; 0.56% of 360,000 active; AID 540364;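 active means activation above the average of all compounds screened plus 3 SD, cutoff fixed separately per campaign, cut at about 7.5% in these data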;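 further: 0% = DMSO wells and 100% = 10 µM SAHA wells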
proCasp3 act: activates human procaspase-3; recombinant procaspase-3 D3A, Ac-DEVD-pNA absorbance 405 nm; 0.11% of 330,000 active; AID 463141; activation, % at 8.5 µM; P42574;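 active means activation above the mean of all tested compounds plus 3 SD, cut at about 21% in these data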;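 further: 0% = DMSO alone and 100% = DMSO wells spiked with extra 5 µM PC-3 D3A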
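Test system: Procaspase-3 D3A mutant; medium: Zinc-free HEPES/NaCl buffer with 0.01% Triton X-100 at pH 7.4; reagent: DEVD-pNA substrate; doses: one concentration, 8.5 µM nominal, 0.8% DMSO; times: 1 h preincubation plus 2 h reaction at 25 °C; signal: Epi-absorbance at 405 nm of released p-nitroaniline, 0 and 120 min; replicates: singlicate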
proCasp7 act: counter-screen: procaspase-7 (human) activation; activation, % at 8.5 µM; recombinant procaspase-7, Ac-DEVD-pNA absorbance 405 nm; D23A/D198A/D206A triple mutant, cannot self-cleave; scale: DMSO 0, 5 µM enzyme 100; 0.093% of 330,000 active; P55210;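 active means percent activation above the screen-wide mean plus 3 SD, cut at about 25% in these data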
Target sequence (P55210 whole entry D23A/D198A/D206A): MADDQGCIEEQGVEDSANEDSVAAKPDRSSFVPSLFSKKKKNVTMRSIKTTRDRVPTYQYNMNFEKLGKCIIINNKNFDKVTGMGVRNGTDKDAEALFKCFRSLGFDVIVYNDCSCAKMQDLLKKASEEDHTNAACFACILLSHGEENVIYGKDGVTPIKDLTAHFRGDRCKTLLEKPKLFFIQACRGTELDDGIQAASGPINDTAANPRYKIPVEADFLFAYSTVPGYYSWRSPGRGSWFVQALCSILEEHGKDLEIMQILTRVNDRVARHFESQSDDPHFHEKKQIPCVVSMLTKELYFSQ
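System: Procaspase-7 triple mutant (PC-7 D3A); measure: % activation from two-timepoint absorbance difference, scaled to controls; times: 1 h compound preincubation, 2 h substrate cleavage, 25 °C; also added: Ac-DEVD-pNA substrate, 400 µM as added; measured by: Epi-absorbance of released pNA at 405 nm, two timepoints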
pCIP destab: p/CIP protein destabilization | Q05BA5 | F442A p/CIP-EGFP cells, EGFP fluorescence, 16 h | decrease of EGFP signal, % at 10 µM | 0.01% of 290,000 active;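 active means EGFP signal decrease of at least 30% at 10 µM or well 3 SD below plate mean, unless failing retest; inactive means the rest, including hits failing retest or dose response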
Rce1 inh: yeast Ras-converting enzyme inhibition; Q03530; yeast membranes, quenched prenylated peptide cleavage fluorescence; calls only; 0.27% of 290,000 active; AID 2563;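 active means fall in fluorescence gain of 50% or more versus controls, with final raw signal at or below 3038400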;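 further: plate controls were neutral control wells for no effect and wells lacking membranes for full effect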
Target sequence (Q03530 whole entry, looked up): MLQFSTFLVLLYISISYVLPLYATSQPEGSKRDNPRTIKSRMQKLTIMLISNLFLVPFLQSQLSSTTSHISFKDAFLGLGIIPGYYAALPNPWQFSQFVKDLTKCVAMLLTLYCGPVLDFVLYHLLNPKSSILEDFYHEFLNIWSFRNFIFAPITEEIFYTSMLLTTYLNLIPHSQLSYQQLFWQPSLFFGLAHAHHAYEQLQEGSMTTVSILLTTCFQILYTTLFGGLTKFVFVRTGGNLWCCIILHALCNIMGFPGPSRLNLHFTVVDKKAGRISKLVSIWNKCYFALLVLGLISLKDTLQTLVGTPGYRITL
Hep lipid drop: hepatic lipid droplet formation modulation. AML12 mouse hepatocytes, oleate lipid droplets, BODIPY imaging. inhibition, % at 6.5 µM. 0.4% of 240,000 active;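 active means lipid droplet intensity inhibited by at least 50%, with more than 500 cells counted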
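Material – AML12 mouse liver cells · Also added – oleate loading, 100 µM · Compound dosing – 6.5 µM single-point dosing · Times – overnight treatment with compound plus oleate · Measured by – fluorescence imaging, 20x objective, two fields per well · Read-out – percent inhibition of filter-corrected integrated lipid droplet intensity per well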
* hit, by the source's call; i = inactive; · = no result given; + = active, no number.

SMILES	GAA850 FXN act	proCasp3 act	proCasp7 act	pCIP destab	Rce1 inh	Hep lipid drop
COCCn1c(NC(=S)NC(=O)C23CC4CC(CC(C4)C2)C3)cc(=O)[nH]c1=O	12*	-1	5	-1	i	0
Cc1ccc(C(=O)N2N=C(c3ccccc3O)CC2c2ccccc2)cc1 (centres undefined)	3	5	8	-12	+	3
CCOc1ccc(/C=C2/Sc3ccc(C(=O)N4CCOCC4)cc3N(C)C2=O)cc1OC	1	-13	-28	-17	i	-3
Cc1nc(C(F)(F)F)ccc1C(=O)N1CCC1(C)C(=O)NS(=O)(=O)c1ccc2ccccc2c1 (centres undefined)	0	·	·	·	·	·
COc1ccc(CNc2oc(-c3cccc4ccccc34)nc2C#N)cc1	1	11	15	-6	i	-10
CCOc1ccc(N(CC(=O)NC2CC3CCC2C3)S(=O)(=O)c2ccc(C)cc2)cc1 (centres undefined)	1	-3	1	-2	i	-17
COc1cc(C(=O)Nc2ccc(C)cn2)ccc1OCC(=O)N1CCOCC1	2	3	-4	·	·	·
CN(C)/C=N/c1nc2nccc(-c3ccc(F)cc3)n2n1	2	-8	-4	2	+	·
COC(=O)C1=CN(CCCN2CCCC2=O)C=C(C(=O)OC)C1c1ccccc1C(F)(F)F	1	-3	-4	-1	i	·
O=C(COc1ccccc1)Nc1cccc(-c2nc3cc4ccccc4cc3[nH]2)c1	-1	-5	-3	-13	+	·
Cc1cc(C(=O)Nc2ccc3ccccc3c2)c(C)o1	3	-5	1	-8	i	-6
COC(=O)C(Cc1ccccc1)OS(N)(=O)=O (centres undefined)	3	-1	5	2	+	2
COc1ccc(S(=O)(=O)N2CCC3(CC2)OCCN3S(=O)(=O)c2cccs2)cc1OC	0	8	10	·	i	·
O=C(OCc1nnc(-c2cccs2)o1)C1=NN(c2ccccc2)C(=O)CC1	2	-5	-6	·	·	·
CCOc1ccc(S(=O)(=O)Nc2ccc(C(=O)N(C)CC(=O)Nc3ccc(OC)cc3)cc2)cc1	2	6	-2	·	i	·
CC1CCc2c(sc(NC(=O)c3ccccc3C(=O)O)c2C#N)C1 (centres undefined)	-1	5	6	5	i	7
CN1C(=O)/C(=C/c2cccc(Cl)c2)Sc2ccc(C(=O)N3CCOCC3)cc21	2	0	3	-4	+	-14
COc1cc(/C=N/NC(=O)c2ccncc2)ccc1OC(=O)c1cc(OC)c(OC)c(OC)c1	1	5	8	-22	+	-2
COc1ccc(NC(=O)c2cn3c(nc4ccccc43)c(C#N)c2C)cc1	-1	-2	16	-4	+	-1
Cc1cc(NS(=O)(=O)c2ccccc2)c([N+](=O)[O-])cc1C	3	2	-4	-1	+	2
COc1ccc(-c2oc3ccc(N4CCOCC4)cc3c2/C=C/c2ccc(OC)c(OC)c2)cc1	3	8	11	-1	+	18
CCN(CC)C(=O)c1cccc(-c2csc(C(O)c3cccc(Cl)c3)n2)c1 (centres undefined)	0	·	·	·	·	·
O=C(NNC(=O)c1ccccc1OCc1ccccc1Cl)c1csc(N2CCOCC2)n1	7	9	5	-30	i	0
COc1ccc(/C=C/c2c(-c3ccc(OC)cc3)sc3ccc(N4CCOCC4)cc23)cc1	1	-1	7	-11	i	4
CCOc1ccc(-n2c(SCc3ccc([N+](=O)[O-])cc3)nnc2-c2ccc(OC)cc2)cc1	1	2	7	6	+	5
SMILES	GAA850 FXN act	proCasp3 act	proCasp7 act	pCIP destab	Rce1 inh	Hep lipid drop
Cc1ncc(CO)c(/C=N/NC(=O)c2cc3c(s2)CCCC3)c1O	-6	31*	26*	-44	i	-6
CCOC(=O)c1cc(C)[nH]c(=O)c1C#N	0	11	13	5	+	4
CCc1nc2ccc(C(=O)NC(C)(C)C)cn2c1N(CC)Cc1cccc(Br)c1	-3	·	·	·	·	·
COc1cc(C(O)c2nc(-c3cccc(C#N)c3)cs2)ccc1F (centres undefined)	0	·	·	·	·	·
CCN(CC)CCNC(=O)c1cc2c(=O)n(C)c3ccccc3c2s1	3	-3	4	3	+	-4
Cc1ccc(C(=O)c2c3ccc(C(F)(F)F)cc3[n+]([O-])n2CCC(N)=O)cc1	-2	-7	-2	-9	i	7
COc1ccc(-c2c(C(F)(F)F)oc3c(CN4CCN(C)CC4)c(O)ccc3c2=O)cc1	1	-5	-4	-4	i	4
Cc1cccc(-c2nnc(SCc3ccc(C#N)cc3)n2Cc2ccco2)c1	-1	7	-9	2	+	·
O=C1C(Nc2ccccc2)=C(N2CCCCC2)C(=O)c2ccccc21	-4	1	-13	-8	i	·
CCCCCCCCCCC[N+](C)(C)CC/C=C1/c2ccccc2Sc2ccc(Cl)cc21	1	-7	1	2	+	·
O=C(Nc1cccc(-c2cn3ccccc3n2)c1)C1CC1	2	0	1	-8	+	-3
C=CCn1c(SCc2ccccc2)nc2scc(-c3ccc(C)o3)c2c1=O	1	-3	0	-12	i	·
O=C(/C=C/c1ccccc1[N+](=O)[O-])Nc1cc(S(=O)(=O)N2CCOCC2)ccc1N1CCOCC1	1	·	·	·	·	·
Nc1nnnn1/N=C/c1ccccc1OCc1ccc(Cl)cc1Cl	6	-3	7	3	+	·
COc1ccc(C(=O)Nc2cc(C(=O)c3ccccc3)c(C)oc2=O)cc1	12*	-10	-23	-17	i	·
CC(C)OCCCNC(=O)CN1C(=O)CC(C)(C)S(=O)(=O)c2ccccc21	0	5	7	-17	i	·
CC(C)c1c(C(=O)N/N=C/c2cccc3ccccc23)nnn1-c1nonc1N	1	-3	10	-6	+	-1
COC(=O)C1=CN(CC2CCCO2)C=C(C(=O)OC)C1c1cccc(O)c1 (centres undefined)	0	0	1	-4	+	15
N#Cc1ccc(C(=O)NNC(=O)c2cccc(S(=O)(=O)N3CCOCC3)c2)cc1	0	-7	6	·	·	·
COCOCCn1cc(CN2CCS(=O)(=O)N(Cc3ccc(-c4ccc(Cl)c(Cl)c4)cc3)C(C)C2=O)nn1 (centres undefined)	-1	·	·	·	·	·
CC1CCN(C2=C(NS(=O)(=O)c3ccc(Cl)cc3)C(=O)c3ccccc3C2=O)CC1	-1	1	0	-11	i	70*
COC(=O)[C@@]12CCCN1[C@H](c1ccc(-c3cccc(Cl)c3)cc1)[C@H]1C(=O)N(C)C(=O)[C@H]12	-2	-5	1	·	i	·
COC(=O)/C=c1\[nH]c2nnc(C)n2c1=O	-1	-3	8	0	+	-9
